Assay results from PMC7498158 (Journal of Medicinal Chemistry, 2020).

How the values were obtained:
Assay type in all cases: biochemical
Details in all cases: 10 μM
mDAGLα = biological target: T1, mDAGLα (Mus musculus, UniProt Q6WQJ1); assay: gel-based ABPP, mouse brain membrane proteome
T1 sequence (Q6WQJ1 1-1044): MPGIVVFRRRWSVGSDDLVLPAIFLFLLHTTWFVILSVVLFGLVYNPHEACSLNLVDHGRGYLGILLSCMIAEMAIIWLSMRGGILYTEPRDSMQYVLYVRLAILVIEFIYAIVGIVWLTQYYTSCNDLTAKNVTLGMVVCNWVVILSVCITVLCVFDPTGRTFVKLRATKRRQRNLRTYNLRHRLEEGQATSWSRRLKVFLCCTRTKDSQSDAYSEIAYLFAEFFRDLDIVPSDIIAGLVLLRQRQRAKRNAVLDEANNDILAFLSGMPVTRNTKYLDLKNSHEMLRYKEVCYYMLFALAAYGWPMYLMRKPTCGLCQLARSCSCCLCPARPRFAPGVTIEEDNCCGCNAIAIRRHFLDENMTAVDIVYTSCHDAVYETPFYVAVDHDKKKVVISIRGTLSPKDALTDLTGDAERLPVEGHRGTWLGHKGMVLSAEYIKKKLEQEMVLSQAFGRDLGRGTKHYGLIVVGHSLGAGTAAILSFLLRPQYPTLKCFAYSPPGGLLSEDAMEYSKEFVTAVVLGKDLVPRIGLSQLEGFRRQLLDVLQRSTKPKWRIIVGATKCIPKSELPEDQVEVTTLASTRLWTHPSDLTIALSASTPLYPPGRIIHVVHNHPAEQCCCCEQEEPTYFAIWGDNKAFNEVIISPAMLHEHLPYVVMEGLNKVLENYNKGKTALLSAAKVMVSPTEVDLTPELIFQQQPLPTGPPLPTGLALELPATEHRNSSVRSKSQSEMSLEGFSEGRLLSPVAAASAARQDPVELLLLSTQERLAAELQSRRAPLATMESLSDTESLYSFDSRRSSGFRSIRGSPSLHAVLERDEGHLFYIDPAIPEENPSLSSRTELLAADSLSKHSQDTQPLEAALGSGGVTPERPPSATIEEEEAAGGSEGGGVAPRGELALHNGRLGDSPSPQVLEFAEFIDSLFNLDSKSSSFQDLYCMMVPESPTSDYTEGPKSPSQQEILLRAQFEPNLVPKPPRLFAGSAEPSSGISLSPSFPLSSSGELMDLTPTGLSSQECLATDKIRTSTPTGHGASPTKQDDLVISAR
Procedure, shortened: (§1)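 Mouse brain was dounce-homogenized in 20 mM HEPES pH 7.2 with DTT, MgCl2 and benzonase. The membrane pellet from ultracentrifugation (100,000g, 45 min, 4 °C) was used at 2 μg/μL. It was preincubated with test compound in DMSO (30 min, rt), then labeled with MB064 (250 nM) or FP-TAMRA (500 nM) for 15 min at rt. Samples ran on 10% SDS-PAGE; fluorescence was normalized to Coomassie staining.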

hPLA2G4E = biological target: T2, hPLA2G4E (Homo sapiens, UniProt Q3MJ16); assay: gel-based ABPP with FP-TAMRA, hPLA2G4E-overexpressing membrane lysate
T2 sequence (Q3MJ16 1-868): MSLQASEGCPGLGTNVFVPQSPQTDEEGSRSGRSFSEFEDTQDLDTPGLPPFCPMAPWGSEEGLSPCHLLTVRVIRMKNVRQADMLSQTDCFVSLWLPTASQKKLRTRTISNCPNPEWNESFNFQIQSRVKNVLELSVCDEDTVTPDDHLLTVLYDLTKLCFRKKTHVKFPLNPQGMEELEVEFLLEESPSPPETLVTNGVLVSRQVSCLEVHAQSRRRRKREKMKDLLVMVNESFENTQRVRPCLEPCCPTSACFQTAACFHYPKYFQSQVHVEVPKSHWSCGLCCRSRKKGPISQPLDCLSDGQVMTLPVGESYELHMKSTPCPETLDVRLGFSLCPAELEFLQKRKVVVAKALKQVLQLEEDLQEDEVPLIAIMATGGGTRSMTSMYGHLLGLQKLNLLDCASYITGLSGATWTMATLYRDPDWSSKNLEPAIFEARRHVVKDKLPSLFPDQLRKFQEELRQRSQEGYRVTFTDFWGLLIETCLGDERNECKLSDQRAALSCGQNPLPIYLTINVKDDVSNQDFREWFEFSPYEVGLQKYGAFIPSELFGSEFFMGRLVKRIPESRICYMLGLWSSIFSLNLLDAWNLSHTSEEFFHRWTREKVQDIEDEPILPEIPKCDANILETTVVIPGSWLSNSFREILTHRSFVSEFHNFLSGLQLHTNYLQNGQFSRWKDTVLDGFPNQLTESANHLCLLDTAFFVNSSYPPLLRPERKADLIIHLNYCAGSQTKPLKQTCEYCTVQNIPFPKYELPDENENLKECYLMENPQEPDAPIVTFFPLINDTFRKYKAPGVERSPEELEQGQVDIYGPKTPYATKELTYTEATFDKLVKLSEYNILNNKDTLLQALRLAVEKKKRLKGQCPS
Procedure, shortened: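 Membrane lysate from hPLA2G4E-overexpressing cells (1 μg/μL) was preincubated with test compound in DMSO (30 min, rt), then labeled with FP-TAMRA (50 nM, 5 min, rt). Proteins were denatured in Laemmli buffer and resolved on 8% acrylamide SDS-PAGE. In-gel fluorescence was normalized to Coomassie staining.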

hNAPE-PLD = hNAPE-PLD (Homo sapiens, UniProt Q6IQ20); assay: NAPE-PLD surrogate substrate
Sequence of hNAPE-PLD (Q6IQ20 whole entry): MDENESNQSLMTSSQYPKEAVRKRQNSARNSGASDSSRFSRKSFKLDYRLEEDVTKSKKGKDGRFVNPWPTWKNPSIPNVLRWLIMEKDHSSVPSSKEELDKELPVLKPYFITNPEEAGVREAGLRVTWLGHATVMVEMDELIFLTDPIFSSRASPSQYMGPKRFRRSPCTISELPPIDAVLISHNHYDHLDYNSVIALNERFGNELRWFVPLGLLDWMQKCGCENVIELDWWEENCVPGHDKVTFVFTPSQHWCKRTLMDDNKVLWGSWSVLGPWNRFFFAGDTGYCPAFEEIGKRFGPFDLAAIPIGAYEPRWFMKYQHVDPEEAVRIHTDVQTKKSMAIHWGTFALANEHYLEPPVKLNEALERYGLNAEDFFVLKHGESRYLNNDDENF

mFAAH = biological target: T3, mFAAH (Mus musculus, UniProt O08914); assay: gel-based ABPP, mouse brain membrane proteome
T3 sequence (O08914 1-579): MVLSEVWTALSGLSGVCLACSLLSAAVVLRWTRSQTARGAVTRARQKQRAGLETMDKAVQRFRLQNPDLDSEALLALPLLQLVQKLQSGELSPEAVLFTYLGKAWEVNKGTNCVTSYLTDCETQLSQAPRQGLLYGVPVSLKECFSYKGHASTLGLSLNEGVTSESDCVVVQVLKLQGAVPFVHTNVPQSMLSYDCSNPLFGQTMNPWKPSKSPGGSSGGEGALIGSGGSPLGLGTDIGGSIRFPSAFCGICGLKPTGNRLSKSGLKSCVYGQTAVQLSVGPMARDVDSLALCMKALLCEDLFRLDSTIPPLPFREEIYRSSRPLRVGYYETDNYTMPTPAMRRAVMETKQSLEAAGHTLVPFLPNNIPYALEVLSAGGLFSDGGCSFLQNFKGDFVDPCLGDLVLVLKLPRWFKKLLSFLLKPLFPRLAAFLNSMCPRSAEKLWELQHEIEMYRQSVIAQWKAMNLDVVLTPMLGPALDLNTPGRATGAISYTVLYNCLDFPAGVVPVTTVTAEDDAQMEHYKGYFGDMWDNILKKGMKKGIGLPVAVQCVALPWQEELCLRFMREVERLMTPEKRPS
Procedure, shortened: as §1

O=C(CCCc1ccccc1)C(=O)NCCc1ccc(Oc2ccccc2)cc1 [Compound 51, 2-Oxo-N-(4-phenoxyphenethyl)-5-phenylpentanamide]
not inhibited: inhibition of DAGLα (in words) (mDAGLα) | inhibition of PLA2G4E (in words) (hPLA2G4E) | inhibition of NAPE-PLD (in words) (hNAPE-PLD) | inhibition of FAAH (in words) (mFAAH)
